Active and inactive are the calls of the source. The rule behind the calls is not given here.
Legend:
[1] = target: Histone deacetylase; test: Inhibition of HDAC in human HeLa cells using FLUOR DE LYS-SIRT1 as fluorogenic substrate incubated for 4 hrs by spectrophotometer based analysis; format: cell-based
[2] = target: Histone deacetylase 2 (Homo sapiens, UniProt Q92769); test: Inhibition of human HDAC2
[3] = target: T1, Histone deacetylase 7 (Homo sapiens) (UniProt Q8WUI4); test: Inhibition of human HDAC7 at 5 uM
T1 sequence (whole entry): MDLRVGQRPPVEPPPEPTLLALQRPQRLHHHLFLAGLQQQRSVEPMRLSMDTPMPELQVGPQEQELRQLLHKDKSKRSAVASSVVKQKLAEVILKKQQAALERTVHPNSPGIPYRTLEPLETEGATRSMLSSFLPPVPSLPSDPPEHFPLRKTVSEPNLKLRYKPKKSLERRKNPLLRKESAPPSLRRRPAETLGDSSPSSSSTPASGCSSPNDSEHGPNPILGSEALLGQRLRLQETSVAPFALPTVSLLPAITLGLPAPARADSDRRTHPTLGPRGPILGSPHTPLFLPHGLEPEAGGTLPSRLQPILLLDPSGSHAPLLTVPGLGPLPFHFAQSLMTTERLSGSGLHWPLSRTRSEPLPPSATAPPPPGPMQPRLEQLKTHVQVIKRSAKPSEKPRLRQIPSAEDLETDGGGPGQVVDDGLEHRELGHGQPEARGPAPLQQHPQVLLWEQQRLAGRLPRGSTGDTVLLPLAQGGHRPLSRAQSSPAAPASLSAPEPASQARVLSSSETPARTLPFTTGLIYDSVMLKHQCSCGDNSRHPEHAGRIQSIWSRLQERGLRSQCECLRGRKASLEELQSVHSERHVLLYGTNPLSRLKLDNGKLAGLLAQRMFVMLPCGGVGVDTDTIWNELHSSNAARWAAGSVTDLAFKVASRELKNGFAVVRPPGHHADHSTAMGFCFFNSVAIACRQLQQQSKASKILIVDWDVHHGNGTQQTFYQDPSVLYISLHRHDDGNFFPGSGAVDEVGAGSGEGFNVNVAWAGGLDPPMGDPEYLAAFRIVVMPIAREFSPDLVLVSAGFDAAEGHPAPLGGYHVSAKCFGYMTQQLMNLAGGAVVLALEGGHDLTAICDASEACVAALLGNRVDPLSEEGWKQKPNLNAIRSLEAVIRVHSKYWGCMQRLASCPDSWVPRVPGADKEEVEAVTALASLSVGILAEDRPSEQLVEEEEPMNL

[4] = Genotoxicity in Escherichia coli by Ames test; format: toxicity
Outline: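 Bacterial reverse mutation assay in two strains, Salmonella typhimurium and Escherichia coli, scoring reverse mutations.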

[5] = Unbound fraction in human plasma; format: ADME, cell-free
[6] = Oral bioavailability in NMRI mouse at 20 mg/kg by LC/MS/MS analysis; format: ADME, organism-based; details: in vivo
Outline: (§1)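 Compound dosed as the tartrate salt. Oral doses were 20 mg/kg in mouse, 10 mg/kg in rat and 5 mg/kg in minipig.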

[7] = Oral bioavailability in Wistar rat at 10 mg/kg by LC/MS/MS analysis; format: ADME, organism-based; details: in vivo; outline: as §1
[8] = Oral bioavailability in Gottigen pig by LC/MS/MS analysis; format: ADME, organism-based, Sus scrofa; details: in vivo; outline: as §1
[9] = Volume of distribution at steady state in NMRI mouse at 20 mg/kg, po or 2 mg/kg, iv by LC/MS/MS analysis; format: ADME, organism-based; details: in vivo; outline: as §1
[10] = Volume of distribution at steady state in Wistar rat at 10 mg/kg, po or 2 mg/kg,iv by LC/MS/MS analysis; format: ADME, organism-based; details: in vivo; outline: as §1
[11] = Volume of distribution at steady state in Gottigen pig by LC/MS/MS analysis; format: ADME, Sus scrofa; details: in vivo, read-out: Vdss; outline: as §1
[12] = AUC in Wistar rat plasma at 5 to 20 mg/kg, po by LC/MS/MS analysis; format: ADME, organism-based; parameters: route po; details: dose 5-20 mg/kg
Outline: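 Compound given orally as its tartrate salt at 20 mg/kg in mouse, 10 mg/kg in rat and 5 mg/kg in minipig.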

Histone deacetylase 2, sequence (Q92769 whole entry): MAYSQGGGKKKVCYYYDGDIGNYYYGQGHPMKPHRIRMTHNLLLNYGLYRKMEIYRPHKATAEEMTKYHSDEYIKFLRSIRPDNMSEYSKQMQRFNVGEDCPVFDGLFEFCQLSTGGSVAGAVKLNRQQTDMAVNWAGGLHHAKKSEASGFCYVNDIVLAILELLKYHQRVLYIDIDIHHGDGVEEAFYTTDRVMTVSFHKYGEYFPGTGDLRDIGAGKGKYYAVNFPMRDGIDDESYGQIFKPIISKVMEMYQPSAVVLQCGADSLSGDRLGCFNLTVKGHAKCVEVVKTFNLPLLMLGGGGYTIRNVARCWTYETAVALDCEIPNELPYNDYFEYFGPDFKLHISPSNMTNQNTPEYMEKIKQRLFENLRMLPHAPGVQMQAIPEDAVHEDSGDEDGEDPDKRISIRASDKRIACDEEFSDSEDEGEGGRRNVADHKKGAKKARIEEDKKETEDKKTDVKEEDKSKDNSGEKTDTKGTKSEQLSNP

EC50 [1]: 50 nM | IC50 [2]: 2.8 nM | inhibition [3]: inactive | fraction unbound [5]: 0.018 | F [6]: 62% | bioavailability [7]: 100% | bioavailability [8]: 30% | Vdss [9]: 3.2 L/kg | Vdss [10]: 5.3 L/kg | Vd [11]: 0.64 L/kg | AUC [12]: 21.5 µM·h
Structure (SMILES): CCC(=O)CCCCC[C@H](NC(=O)C1CN(C)C1)c1ncc(-c2cc3ccccc3nc2OC)o1
Activity [4]: Non-Toxic
